Laboratory results published in ChEMBL document CHEMBL2417469, “Synthesis of novel analogs of 2-pyrazoline obtained from [(7-chloroquinolin-4-yl)amino]chalcones and hydrazine as potential antitumor and antimalarial agents” (Eur J Med Chem, 2013).

Tests used:
Assay type in all cases: functional
TK-10 = assay: Cytotoxicity against human TK10 cells after 48 hrs by SRB assay; details: TK-10, 48 h
Method in brief: (§1)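 NCI 60-cell screen. Cells grew 24 h (37 °C, 5% CO2) before compound was added. Compounds were in DMSO and diluted in medium with gentamicin, then tested at five levels (100, 10, 1.0, 0.1, 0.01 µM) with 48 h continuous exposure. Adherent cells were fixed with TCA (10% final) and stained with 0.4% SRB, absorbance read at 515 nm. A time-zero plate was included. LC50 is the concentration giving 50% loss of protein relative to time zero.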

LOX IMVI = assay: Cytotoxicity against human LOXIMVI cells after 48 hrs by SRB assay
Method in brief: (§2)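 NCI 60-cell-line screen. Cells preincubated 24 h at 37 °C, 5% CO2; time-zero plates TCA-fixed. Compounds dissolved in DMSO and tested at five concentrations (100, 10, 1.0, 0.1, 0.01 µM) for 48 h continuous exposure. Adherent cells fixed with cold TCA (10% final), then SRB stained; absorbance at 515 nm. GI50, TGI and LC50 calculated from growth relative to time-zero and untreated controls.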

KM12 = assay: Cytotoxicity against human KM12 cells after 48 hrs by SRB assay; details: KM12, 48 h; method in brief: as §2
HCC 2998 = assay: Cytotoxicity against human HCC2998 cells after 48 hrs by SRB assay; details: HCC 2998, 48 h; method in brief: as §2
HCT-116 = assay: Cytotoxicity against human HCT116 cells after 48 hrs by SRB assay; details: HCT-116, 48 h; method in brief: as §2
HOP-62 = assay: Cytotoxicity against human HOP62 cells after 48 hrs by SRB assay; details: HOP-62, 48 h; method in brief: as §2
UACC-257 = assay: Cytotoxicity against human UACC257 cells after 48 hrs by SRB assay; details: UACC-257, 48 h; method in brief: as §1
A498 = assay: Cytotoxicity against human A498 cells after 48 hrs by SRB assay; details: A498, 48 h; method in brief: as §2
786-0 = assay: Cytotoxicity against human 786-0 cells after 48 hrs by SRB assay; details: 786-0, 48 h; method in brief: as §2
RPMI-8226 = assay: Cytotoxicity against human RPMI8226 cells after 48 hrs by SRB assay; details: RPMI-8226, 48 h; method in brief: as §2
Malme-3M = assay: Cytotoxicity against human MALME-3M cells after 48 hrs by SRB assay; method in brief: as §2
PC-3 = assay: Cytotoxicity against human PC3 cells after 48 hrs by SRB assay; details: PC-3, 48 h; method in brief: as §2
COLO 205 = assay: Cytotoxicity against human COLO205 cells after 48 hrs by SRB assay; details: COLO 205, 48 h; method in brief: as §2
SN12C = assay: Cytotoxicity against human SN12C cells after 48 hrs by SRB assay; method in brief: as §2
NCI-H226 = assay: Cytotoxicity against human NCI-H226 cells after 48 hrs by SRB assay; details: NCI-H226, 48 h; method in brief: as §2
CCRF-CEM = assay: Cytotoxicity against human CCRF-CEM cells after 48 hrs by SRB assay; method in brief: as §2
SNB-19 = assay: Cytotoxicity against human SNB19 cells after 48 hrs by SRB assay; details: SNB-19, 48 h; method in brief: as §1
SK-MEL-28 = assay: Cytotoxicity against human SK-MEL-28 cells after 48 hrs by SRB assay; details: SK-MEL-28, 48 h; method in brief: as §2
MDA-MB-435 = assay: Cytotoxicity against human MDA-MB-435 cells after 48 hrs by SRB assay; details: MDA-MB-435, 48 h; method in brief: as §2
NCI-H23 = assay: Cytotoxicity against human NCI-H23 cells after 48 hrs by SRB assay; details: NCI-H23, 48 h; method in brief: as §2
UO-31 = assay: Cytotoxicity against human UO31 cells after 48 hrs by SRB assay; details: UO-31, 48 h; method in brief: as §1
M14 = assay: Cytotoxicity against human M14 cells after 48 hrs by SRB assay; details: M14, 48 h; method in brief: as §2
UACC-62 = assay: Cytotoxicity against human UACC62 cells after 48 hrs by SRB assay; details: UACC-62, 48 h; method in brief: as §1
SK-MEL-5 = assay: Cytotoxicity against human SK-MEL-5 cells after 48 hrs by SRB assay; details: SK-MEL-5, 48 h; method in brief: as §2
DU-145 = assay: Cytotoxicity against human DU145 cells after 48 hrs by SRB assay; details: DU-145, 48 h; method in brief: as §2
OVCAR-3 = assay: Cytotoxicity against human OVCAR3 cells after 48 hrs by SRB assay; details: OVCAR-3, 48 h; method in brief: as §2
T47D = assay: Cytotoxicity against human T47D cells after 48 hrs by SRB assay; method in brief: as §1
MDA-MB-231 = assay: Cytotoxicity against human MDA-MB-231 cells after 48 hrs by SRB assay; details: MDA-MB-231, 48 h; method in brief: as §2
SNB-75 = assay: Cytotoxicity against human SNB75 cells after 48 hrs by SRB assay; details: SNB-75, 48 h; method in brief: as §1
SF-295 = assay: Cytotoxicity against human SF295 cells after 48 hrs by SRB assay; details: SF-295, 48 h; method in brief: as §2
A549 = assay: Cytotoxicity against human A549/ATCC cells after 48 hrs by SRB assay; details: A549, 48 h; method in brief: as §2
MOLT-4 = assay: Cytotoxicity against human MOLT4 cells after 48 hrs by SRB assay; details: MOLT-4, 48 h; method in brief: as §2
HOP-92 = assay: Cytotoxicity against human HOP92 cells after 48 hrs by SRB assay; details: HOP-92, 48 h; method in brief: as §2
OVCAR-4 = assay: Cytotoxicity against human OVCAR4 cells after 48 hrs by SRB assay; details: OVCAR-4, 48 h; method in brief: as §2
[1] = read-out: LC50 (the source's name)

For O=CN1N=C(c2ccc(Nc3ccnc4cc(Cl)ccc34)cc2)CC1c1ccccc1 (stereo not drawn), the GI50 (TK-10) was 9.51 µM, the LC50 (concentration giving 50% cell loss vs time zero) (TK-10) was greater than 100 µM and the GI50 (LOX IMVI) was 1.61 µM. The LC50 (LOX IMVI) was 6.88 µM, the GI50 (KM12) was 3.41 µM and the LC50 (concentration killing 50% of cells) (KM12) was greater than 100 µM. For the same compound, the GI50 (HCC 2998) was 3.5 µM, the LC50 (HCC 2998) was greater than 100 µM and the GI50 (HCT-116) was 3.58 µM. For the same compound, the LC50 (HCT-116) was greater than 100 µM, the GI50 (HOP-62) was 5.26 µM and the LC50 (50% lethal concentration) (HOP-62) was greater than 100 µM. The GI50 (UACC-257) was 10.1 µM, the LC50 (UACC-257) was greater than 100 µM and the GI50 (A498) was 1.3 µM. The CC50 (A498; [1]) was greater than 100 µM, the GI50 (786-0) was 3.36 µM and the LC50 (786-0) was 98.4 µM. It also gave a GI50 (RPMI-8226) of 2.55 µM, an LC50 (concentration killing 50% of cells) (RPMI-8226) greater than 100 µM and a GI50 (Malme-3M) of 4.21 µM. The LC50 (Malme-3M) was greater than 100 µM, the GI50 (PC-3) was 4.76 µM and the LC50 (PC-3) was greater than 100 µM. The GI50 (COLO 205) was 2.21 µM, the LC50 (COLO 205) was greater than 100 µM and the GI50 (SN12C) was 3.8 µM. For the same compound, the LC50 (50% net cell kill relative to time zero) (SN12C) was greater than 100 µM, the GI50 (NCI-H226) was 5.22 µM and the LC50 (50% lethal concentration) (NCI-H226) was greater than 100 µM. For the same compound, the GI50 (CCRF-CEM) was 2.51 µM, the LC50 (concentration killing 50% of cells relative to time zero) (CCRF-CEM) was greater than 100 µM and the GI50 (SNB-19) was 5.13 µM. It also gave an LC50 (SNB-19) greater than 100 µM, a GI50 (SK-MEL-28) of 8.35 µM and a CC50 (SK-MEL-28; [1]) greater than 100 µM. For the same compound, the GI50 (MDA-MB-435) was 1.59 µM, the LC50 (MDA-MB-435) was greater than 100 µM and the GI50 (NCI-H23) was 3.64 µM. For the same compound, the CC50 (NCI-H23; [1]) was greater than 100 µM, the GI50 (UO-31) was 3.81 µM and the LC50 (UO-31) was greater than 100 µM. It also gave a GI50 (M14) of 4.12 µM, a CC50 (M14; [1]) greater than 100 µM and a GI50 (UACC-62) of 1.55 µM. The CC50 (UACC-62; [1]) was 17.4 µM, the GI50 (SK-MEL-5) was 1.38 µM and the LC50 (concentration killing 50% of cells present at time zero) (SK-MEL-5) was 11.2 µM. The GI50 (DU-145) was 3.8 µM, the LC50 (concentration killing 50% of cells) (DU-145) was greater than 100 µM and the GI50 (OVCAR-3) was 2.78 µM. The LC50 (OVCAR-3) was 43.2 µM, the GI50 (T47D) was 2.18 µM and the LC50 (concentration giving 50% cell kill relative to time zero) (T47D) was greater than 100 µM. For the same compound, the GI50 (MDA-MB-231) was 2.43 µM, the LC50 (concentration killing 50% of cells present at time zero) (MDA-MB-231) was greater than 100 µM and the GI50 (SNB-75) was 5.03 µM. The LC50 (50% net cell kill) (SNB-75) was greater than 100 µM, the GI50 (SF-295) was 2.41 µM and the LC50 (SF-295) was greater than 100 µM. For the same compound, the GI50 (A549) was 4.05 µM, the CC50 (A549; [1]) was greater than 100 µM and the GI50 (MOLT-4) was 2.28 µM. It also gave an LC50 (MOLT-4) greater than 100 µM, a GI50 (HOP-92) of 4.28 µM and an LC50 (concentration killing 50% of cells) (HOP-92) greater than 100 µM. The GI50 (OVCAR-4) was 3.88 µM and the LC50 (OVCAR-4) was greater than 100 µM.
